Measurements of several laboratories.
Target: Homeodomain-interacting protein kinase 2 (HIPK2, Homo sapiens, UniProt Q9H2X6)

COc1ncc2cc3ccccc3nc2c1C#N — remaining binding (cell-free assay, competition with immobilised ligand; 5 µM): 98%
CC1=C(C#N)[C@@H](c2ccc3[nH]nc(C)c3c2)C(C#N)=C(c2ccc(Cl)cc2)N1 — remaining binding (cell-free assay, competition with immobilised ligand; 1 µM): 86.1%
c1cncc(-c2cccc(Nc3nccc(NC4CCCCC4)n3)c2)c1 — remaining binding (binding, competition with immobilised ligand; 10 µM): 53%
COc1cnc(Nc2cccc(S(N)(=O)=O)c2)nc1N1CCN(c2ccccc2)CC1 — remaining binding (binding, competition with immobilised ligand; 1 µM): 100%
C[C@H]1CCN(c2nccc(-c3cnn4ncccc34)n2)C1 — remaining binding (binding; 1 µM): 45%
CN(C)C(=O)Cn1cc(-c2nc(C3(c4ccc(-c5cnc(N)nc5)cc4)CC3)no2)cn1 — remaining binding (cell-free assay, competition with immobilised ligand; 1 µM): 94%
C=CC(=O)N1CCC(C(=O)NCC(=O)N2CCN(c3nc(-c4cnc(N)nc4C(F)F)nc(N4CCOCC4)n3)CC2)CC1 — remaining binding (binding, competition with immobilised ligand; 1 µM): 83%
CC(C)(O)c1cncc(-c2nc3ccc(F)cc3n2C2CC2)c1 — remaining binding (cell-free assay, competition with immobilised ligand; 1 µM): 100%
O=C(c1ccc(Nc2nccc(-c3cc4ccccc4s3)n2)cc1)N1CCC(N2CCCC2)CC1 — remaining binding (binding, competition with immobilised ligand; 1 µM): 8.8%
Cc1c[nH]c2nccc(Oc3c(F)cc(Nc4cc(Cl)nc(N)n4)cc3F)c12 — remaining binding (cell-free assay, competition with immobilised ligand; 0.1 µM): 90%
N[C@@H]1CCN(c2nccc(-c3cnn4ncccc34)n2)C1 — remaining binding (binding; 1 µM): 100%
O=C(O)[C@H]1[C@H](Cn2nnc3ccccc3c2=O)CC[C@@H]1C(=O)c1ccc(OCCC2CCOCC2)cc1 — remaining binding (cell-free assay, competition with immobilised ligand; 1 µM): 100%
C[C@@H](c1ccc(-n2cnc3c(N)ncnc32)cc1)N1CCc2nn(C)c(Cc3ccccc3)c2C1=O — remaining binding (binding, competition with immobilised ligand; 0.1 µM): 80%
O=C(Nc1c[nH]nc1C(=O)NC1CCNCC1)c1cc(F)cc(F)c1 — remaining binding (binding, competition with immobilised ligand; 1 µM): 33%
CN(c1nccc(-c2cnn3ncccc23)n1)C1CC1 — remaining binding (binding; 1 µM): 100%
O=C(NCCCN1CCOCC1)c1ccc(Nc2ncc(Cl)c(-c3ccc(Cl)s3)n2)cc1 — remaining binding (binding, competition with immobilised ligand; 1 µM): 8.9%
F[C@@H]1CCN(c2nccc(-c3cnn4ncccc34)n2)C1 — remaining binding (binding; 1 µM): 100%
Nc1ncc2c(n1)-c1c([nH]c3ccc(C#CC4CC4)cc13)CCCC2 — remaining binding (binding, competition with immobilised ligand; 1 µM): 97%
CN(CCCC(F)(F)F)c1nccc(-c2cnn3ncccc23)n1 — remaining binding (binding; 1 µM): 100%
O=C(c1ccc(Nc2ncc(Cl)c(-c3ccc(Cl)s3)n2)cc1)N1CCC(N2CCCC2)CC1 — remaining binding (binding, competition with immobilised ligand; 1 µM): 0.15%
CN(C)c1nccc(-c2cnc3ncccn23)n1 — remaining binding (binding; 1 µM): 36%
CCC(=O)N[C@@H]1CC[C@H](C(=O)N(C)c2ccc(-c3nc4ccccc4o3)cc2)C1 — remaining binding (cell-free assay, competition with immobilised ligand; 1 µM): 100%
